Test results as given in ChEMBL document CHEMBL1144339, “Synthesis and activity of oleanolic acid derivatives, a novel class of inhibitors of osteoclast formation” (2005).

System: Osteoclast-like
Test: Percent inhibition of tartrate resistant acid phosphatase positive osteoclast like multinucleated cells formation by 1-alpha, 25-dihydroxy vitamin D3 in mouse bone marrow cells
Assay type: functional
Design: concentration or dose not given beside the values
Summary of the method: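 Run as a co-culture assay. Formation of osteoclast-like multinucleated cells was induced with 1α,25-dihydroxy vitamin D₃.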

Q: Which Inhibition does the source give for `CCC(C)C(NC(=O)[C@]12CCC(C)(C)C[C@H]1C1=CC[C@@H]3[C@@]4(C)CC[C@H](O)C(C)(C)C4CC[C@@]3(C)[C@]1(C)CC2)C(=O)O` (stereo partly specified) here?
A: 53.5%

Q: Which Inhibition does the source give for `CC(C)C(NC(=O)[C@]12CCC(C)(C)C[C@H]1C1=CC[C@@H]3[C@@]4(C)CC[C@H](O)C(C)(C)C4CC[C@@]3(C)[C@]1(C)CC2)C(=O)O` (stereo partly specified) here?
A: 41.3%

Q: Which Inhibition does the source give for `CC(NC(=O)[C@]12CCC(C)(C)C[C@H]1C1=CC[C@@H]3[C@@]4(C)CC[C@H](O)C(C)(C)C4CC[C@@]3(C)[C@]1(C)CC2)C(=O)O` (stereo partly specified) here?
A: 87.8%

Q: Which Inhibition does the source give for `CC1(C)CC[C@]2(C(=O)O)CC[C@]3(C)C(=CC[C@@H]4[C@@]5(C)CC[C@H](O)C(C)(C)C5CC[C@]43C)[C@@H]2C1` (stereo partly specified) here?
A: 27.6%

Q: With `CC1(C)CC[C@]2(C(=O)N3CCCC3C(=O)O)CC[C@]3(C)C(=CC[C@@H]4[C@@]5(C)CC[C@H](O)C(C)(C)C5CC[C@]43C)[C@@H]2C1` (stereo partly specified) as the compound, how does the Inhibition read?
A: 21%

Q: For `CC1(C)CC[C@]2(C(=O)N3CCCC3C(=O)O)CC[C@]3(C)C(=CC(=O)[C@@H]4[C@@]5(C)CC[C@H](O)C(C)(C)C5CC[C@]43C)[C@@H]2C1` (stereo partly specified), which Inhibition is on record?
A: 40.3%

Q: Which Inhibition does the source give for `CC1(C)CC[C@]2(C(=O)NC(Cc3ccccc3)C(=O)O)CC[C@]3(C)C(=CC[C@@H]4[C@@]5(C)CC[C@H](O)C(C)(C)C5CC[C@]43C)[C@@H]2C1` (stereo partly specified) here?
A: 16.3%

Q: How did the Inhibition turn out when `CC1(C)CC[C@]2(C(=O)O)CC[C@]3(C)C(=CC(=O)[C@@H]4[C@@]5(C)CC[C@H](O)C(C)(C)C5CC[C@]43C)[C@@H]2C1` (stereo partly specified) was run?
A: 38.5%

Q: For `CC(C)C(NC(=O)[C@]12CCC(C)(C)C[C@H]1C1=CC(=O)[C@@H]3[C@@]4(C)CC[C@H](O)C(C)(C)C4CC[C@@]3(C)[C@]1(C)CC2)C(=O)O` (stereo partly specified), which Inhibition is on record?
A: 59%

Q: For `CCC(C)C(NC(=O)[C@]12CCC(C)(C)C[C@H]1C1=CC(=O)[C@@H]3[C@@]4(C)CC[C@H](O)C(C)(C)C4CC[C@@]3(C)[C@]1(C)CC2)C(=O)O` (stereo partly specified), which Inhibition is on record?
A: 62%

Q: With `CC1(C)CC[C@]2(C(=O)NCC(=O)O)CC[C@]3(C)C(=CC(=O)[C@@H]4[C@@]5(C)CC[C@H](O)C(C)(C)C5CC[C@]43C)[C@@H]2C1` (stereo partly specified) as the compound, how does the Inhibition read?
A: 83.3%

Q: With `CC1(C)CC[C@]2(C(=O)NC(Cc3ccccc3)C(=O)O)CC[C@]3(C)C(=CC(=O)[C@@H]4[C@@]5(C)CC[C@H](O)C(C)(C)C5CC[C@]43C)[C@@H]2C1` (stereo partly specified) as the compound, how does the Inhibition read?
A: 36.5%

Q: `CC(C)CC(NC(=O)[C@]12CCC(C)(C)C[C@H]1C1=CC[C@@H]3[C@@]4(C)CC[C@H](O)C(C)(C)C4CC[C@@]3(C)[C@]1(C)CC2)C(=O)O` (stereo partly specified) was tested. Which Inhibition did it give?
A: 51.2%

Q: With `CC(NC(=O)[C@]12CCC(C)(C)C[C@H]1C1=CC(=O)[C@@H]3[C@@]4(C)CC[C@H](O)C(C)(C)C4CC[C@@]3(C)[C@]1(C)CC2)C(=O)O` (stereo partly specified) as the compound, how does the Inhibition read?
A: 76.3%

Q: `CC(C)CC(NC(=O)[C@]12CCC(C)(C)C[C@H]1C1=CC(=O)[C@@H]3[C@@]4(C)CC[C@H](O)C(C)(C)C4CC[C@@]3(C)[C@]1(C)CC2)C(=O)O` (stereo partly specified) was tested. Which Inhibition did it give?
A: 69.5%

Q: With `CC1(C)CC[C@]2(C(=O)NCC(=O)O)CC[C@]3(C)C(=CC[C@@H]4[C@@]5(C)CC[C@H](O)C(C)(C)[C@@H]5CC[C@]43C)[C@@H]2C1` as the compound, how does the Inhibition read?
A: 61.5%
